Test results: ChEMBL document CHEMBL4325822, “Discovery of a tetrazolyl β-carboline with in vitro and in vivo osteoprotective activity under estrogen-deficient conditions” (Medchemcomm, 2018)
Values belong to the compound of their own block, whether it stands above or below them. Activity calls are given as the source filed them. The calls are words filed in the database; no cut-off is given here.

Assays:
[1] = Induction of osteoblast differentiation in Sprague-Dawley rat calvarial osteoblasts assessed as alkaline phosphatase activity after 48 hrs using PNPP as substrate by spectrophotometric method; format: functional, cell-based
Method in brief: (§1)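 Calvarial osteoblasts at 2 × 10³ cells/well. Treated 48 h with varied concentrations in differentiation medium (5% charcoal-treated FBS, 10 mM β-glycerophosphate, 50 µg·mL⁻¹ ascorbic acid). Total ALP read with PNPP substrate at 405 nm. Cell-free wells check for compound interference with substrate or absorbance.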

Calvarial osteoblast [2] = experiment: Induction of osteoblast differentiation in Sprague-Dawley rat calvarial osteoblasts assessed as alkaline phosphatase activity at 0.000001 to 1 uM after 48 hrs using PNPP as substrate by spectrophotometric method relative to control; format: functional, cell-based; method in brief: as §1
Calvarial osteoblast [3] = experiment: Induction of osteoblast differentiation in Sprague-Dawley rat calvarial osteoblasts assessed as alkaline phosphatase activity at 10 nM after 48 hrs using PNPP as substrate by spectrophotometric method relative to control; format: functional; method in brief: as §1
Calvarial osteoblast [4] = experiment: Osteogenic activity in Sprague-Dawley rat calvarial osteoblasts assessed as mineralized nodule formation at 100 pM after 21 days by alizarin red-S staining based light microscopic method; format: functional, cell-based
Method in brief: (§2)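 Osteoblasts at 10,000–15,000 cells/cm² in duplicate plates, 21 days in differentiation medium, medium changed every 48 h. Cells fixed in 4% PFA, stained with alizarin red-S (40 mM, pH 4.5, 30 min) and photographed. Stain extracted with 10% acetic acid, pH brought to 4.5 with ammonium hydroxide, read at 405 nm, normalized to cell number.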

Calvarial osteoblast [5] = experiment: Osteogenic activity in Sprague-Dawley rat calvarial osteoblasts assessed as mineralized nodule formation at 100 pM after 21 days by alizarin red-S staining based colorimetric method; format: functional; method in brief: as §2
Calvarial osteoblast [6] = experiment: Increase in OCN protein expression in Sprague-Dawley rat calvarial osteoblasts at 100 pM after 48 hrs by Western blot analysis; format: functional, cell-based
Method in brief: (§3)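 Rat calvarial osteoblasts (pooled 1–2-day pups, collagenase/dispase digests) at 60–70% confluence treated 48 h. Whole-cell lysates immunoblotted with primary antibody overnight at 4 °C, then HRP secondary, with ECL detection. Densitometry gives fold change normalized to β-actin versus untreated cells. Mean ± SEM of three independent experiments.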

[7] = Increase in OCN mRNA expression in Sprague-Dawley rat calvarial osteoblasts at 100 pM by RT-PCR method relative to control; format: functional, Calvarial osteoblast
Method in brief: (§4)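 Primary calvarial osteoblasts were lysed in TRIzol after treatment, and total RNA was extracted. Transcripts were quantified by real-time PCR using the comparative CT (ΔΔCT) method.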

[8] = Increase in BMP2 mRNA expression in Sprague-Dawley rat calvarial osteoblasts at 100 pM by RT-PCR method relative to control; format: functional, Calvarial osteoblast; method in brief: as §4
Calvarial osteoblast [9] = experiment: Cytotoxicity against Sprague-Dawley rat calvarial osteoblasts assessed as reduction in cell viability at 0.000001 to 1 uM after 48 hrs by MTT assay; format: cell-based
Method in brief: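 Osteoblasts came from pooled calvaria of 1-2-day-old Sprague-Dawley pups, isolated by sequential dispase/collagenase digestion. Cells were exposed to compound at 1 pM to 1 µM for 48 h, and viability was measured by MTT.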

Calvarial osteoblast [10] = experiment: Increase in BMP2 protein expression in Sprague-Dawley rat calvarial osteoblasts at 100 pM after 48 hrs by Western blot analysis; format: functional, cell-based
Method in brief: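 Rat calvarial osteoblasts at 60-70% confluence were treated 48 h. Whole-cell lysates were blotted, blocked in 5% milk, and probed with primary antibody overnight at 4 °C, then with HRP secondary and ECL detection. Densitometry was normalized to β-actin; fold change versus untreated cells, three independent experiments, mean ± SEM.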

[11] = Induction of osteoblast differentiation in Sprague-Dawley rat calvarial osteoblasts assessed as alkaline phosphatase activity at 100 pM after 48 hrs using PNPP as substrate by spectrophotometric method relative to control; format: functional; method in brief: as §1
[12] = Increase in Runx2 mRNA expression in Sprague-Dawley rat calvarial osteoblasts at 100 pM by RT-PCR method relative to control; format: functional, Calvarial osteoblast
Calvarial osteoblast [13] = experiment: Increase in Runx2 protein expression in Sprague-Dawley rat calvarial osteoblasts at 100 pM after 48 hrs by Western blot analysis; format: functional, cell-based; method in brief: as §3
[14] = Rattus norvegicus, Sprague-Dawley, Calvarial osteoblast, 48 h, read-out: EC50

SMILES: COC(=O)CNC(c1nc(C(=O)OC)cc2c1[nH]c1ccccc12)c1nnnn1C(C)(C)C (stereo unspecified)
EC50 ([1]; calvarial osteoblast): Not Active
Emax (Calvarial osteoblast [2]): inactive

SMILES: COC(=O)c1cc2c([nH]c3ccccc32)c(C(NCc2ccc(Cl)c(Cl)c2)c2nnnn2C(C)(C)C)n1 (stereo unspecified)
EC50 ([1]; calvarial osteoblast): Not Active
Emax (Calvarial osteoblast [2]): inactive

SMILES: CCOC(=O)c1cc2c([nH]c3ccccc32)c(C=O)n1
EC50 [1, 14]: 0.613 µM
Activity (Calvarial osteoblast [5]): 20%
Activity (Calvarial osteoblast [6]): Active
fold change (FC) [7]: 1.8 - 4.6
fold change (FC) [8]: 1.8 - 4.6
Activity (Calvarial osteoblast [9]): Non-Toxic
Activity (Calvarial osteoblast [10]): Active
Emax at 0.0001 µM [11]: 65%
fold change (FC) [12]: 1.8 - 4.6
Activity (Calvarial osteoblast [13]): Active

Now from value to compound, other results behind:

EC50 ([1]; calvarial osteoblast): Not Active
Emax (Calvarial osteoblast [2]): inactive
SMILES: CCOC(=O)c1cc2c([nH]c3ccccc32)c(C(c2nnnn2C(C)(C)C)N2CCN(Cc3ccc4c(c3)OCO4)CC2)n1 (stereo unspecified)

EC50 ([1]; calvarial osteoblast): Not Active
Emax (Calvarial osteoblast [3]): inactive
SMILES: CCN1CCN(C(c2nc(C(=O)OC)cc3c2[nH]c2ccccc23)c2nnnn2C(C)(C)C)CC1 (stereo unspecified)

EC50 [1, 14]: 3.27 µM
SMILES: COC(=O)c1cc2c([nH]c3ccccc32)c(C(c2nnnn2C(C)(C)C)N2CCN(c3ncccn3)CC2)n1 (stereo unspecified)
Activity (Calvarial osteoblast [4]): Active
Activity (Calvarial osteoblast [5]): 48%
Activity (Calvarial osteoblast [6]): Active
fold change (FC) [7]: 1.8 - 4.6
fold change (FC) [8]: 1.8 - 4.6
Activity (Calvarial osteoblast [9]): Non-Toxic
Activity (Calvarial osteoblast [10]): Active
Emax at 0.0001 µM [11]: 80%
fold change (FC) [12]: 1.8 - 4.6
Activity (Calvarial osteoblast [13]): Active

EC50 ([1]; calvarial osteoblast): Not Active
Emax (Calvarial osteoblast [2]): inactive
SMILES: CCOC(=O)c1cc2c([nH]c3ccccc32)c(C(c2nnnn2C(C)(C)C)N2CCN(c3ccc(F)cc3)CC2)n1 (stereo unspecified)
